PC50, Activity and inhibition data for 22 compounds are collected here from ChEMBL document CHEMBL3867435, “Chemical Constituents of Mangifera indica and Their Antiausterity Activity against the PANC-1 Human Pancreatic Cancer Cell Line” (J Nat Prod, 2016).

A short description of data set [1]: (§1) Antiausteritic activity against human PANC1 cells in nutrient-deprived medium measured after 24 hrs by WST8 assay. It is filed as functional, PANC-1. Put shortly:
(§2)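 PANC-1 (Riken BRC) kept in DMEM + 10% FBS, 37 °C, 5% CO2. Seeded 1.5 × 10^4/well, 24 h in fresh DMEM, washed twice with PBS. Serial dilutions then given in DMEM or in NDM (salts, MEM vitamins, 25 mM HEPES, pH 7.4, no glucose/amino acids/serum) for 24 h. Viability read with 10% WST-8 in DMEM, 3 h, A450, vs control and blank; mean of three wells.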

Data set [2] has as its system PANC-1. Described as §1. It is filed as functional. In a few lines: as §2
The nature of data set [3]: Cytotoxicity against human PANC1 cells in Dulbecco's modified Eagle medium measured after 24 hrs by WST8 assay. The class given is toxicity, cell-based. The settings on record: panc-1, 24 h. In a few lines: as §2
In data set [4] the test system is PANC-1. As to the kind of experiment: Induction of morphological changes in human PANC1 cells in nutrient-deprived medium at 10 uM measured after 24 hrs by acridine orange/ethidium bromide-staining based fluorescence microscopy. The class given is functional, cell-based. In a few lines: (§3)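 After 24 h attachment (1.5 × 10^4/well, DMEM or RPMI-1640), cells were PBS-washed twice and exposed 24 h to compound in NDM (NDM alone as control). EB/AO reagent added for 5 min. Imaged at 20× in fluorescent and phase-contrast modes: green (AO) marks live cells, red (EB) marks dead cells.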

The test system of data set [5] is PANC-1. As to the kind of experiment: Induction of morphological changes in human PANC1 cells in nutrient-deprived medium at 5 uM measured after 6 hrs by phase contrast microscopic method. It is filed as functional, cell-based. In a few lines:
(§4)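 Cells (3.0 × 10^6) plated in 35 mm dishes and attached overnight in complete medium. Washed twice with PBS, then treated at 5 μM in NDM. Held in a stage-top incubator at 37 °C, 5% CO2, with phase-contrast images taken every 5 min for 48 h.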

Data set [6] relates to PANC-1. As to the kind of experiment: Induction of morphological changes in human PANC1 cells in nutrient-deprived medium assessed as plasma membrane blebbing at 5 uM measured after 9 hrs by phase contrast microscopic method. The class given is functional, cell-based. In a few lines:
as §4

A short description of data set [7]: Induction of cell death in human PANC1 cells in nutrient-deprived medium at 5 uM up to 24 hrs by phase contrast microscopic method. The class given is functional, PANC-1. Put shortly:
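PANC-1 cells from the Riken bank, grown in DMEM with 10% FBS, were plated at 3.0 × 10^6 per 35 mm dish and left to attach overnight in complete medium. After two PBS washes they were treated in nutrient-deprived medium (inorganic salts, 25 mM HEPES pH 7.4, MEM vitamins; no glucose, amino acids or serum). Cells were kept in a stage-top incubator at 37 °C and 5% CO2, with phase-contrast images every 5 min.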

The subject of data set [8] is PANC-1. Description: Induction of cell death in human PANC1 cells in nutrient-deprived medium at 5 uM after 48 hrs by phase contrast microscopic method. The class given is functional, cell-based. Put shortly: as §4
Data set [9] deals with PANC-1. Description: Inhibition of mobility in human PANC1 cells in nutrient-deprived medium at 5 uM measured after 6 hrs by phase contrast microscopic method. It is filed as functional, cell-based. Put shortly: as §4
For data set [10], the system named is PANC-1. As to the kind of experiment: Induction of cell death in human PANC1 cells in nutrient-deprived medium at 10 uM measured after 24 hrs by acridine orange/ethidium bromide-staining based fluorescence microscopy. The class given is functional. In a few lines: as §3

Activity calls are given as the source filed them. The calls are words filed in the database; no cut-off is given here. Where only a bound is given, the exact number is not on record here.

`C=C(CC[C@@H](C)[C@H]1CC[C@@]2(C)[C@@H]3CC[C@H]4C(C)(C)[C@@H](OC(C)=O)CC[C@@]45C[C@@]35CC[C@]12C)C(C)C(=O)O` (stereo not given in full) returned a PC50 in data set [1] of 11 µM. The results for the Activity result in data set [2] and in data set [3] were “Dose-dependent effect” and “Non-Toxic”, respectively.
In data set [1], `C/C(=C\C(O)C[C@@H](C)[C@H]1CC[C@@]2(C)[C@@H]3CC[C@H]4C(C)(C)[C@@H](O)CC[C@@]45C[C@@]35CC[C@]12C)C(=O)O` (stereo not given in full) came in with a PC50 of over 100 µM. In data set [3], the Activity result is listed as “Non-Toxic”.
For the compound `O=c1[nH]cc(F)c(=O)[nH]1` [FLUOROURACIL], the PC50 in data set [1] is over 200 µM.
The compound `C=C(CC[C@@H](C)[C@H]1CC[C@@]2(C)[C@@H]3CC[C@H]4C(C)(C)[C@@H](O)CC[C@@]45C[C@@]35CC[C@]12C)[C@@H](C)C(=O)O` showed a PC50 in data set [1] of over 100 µM. Further, in [3], the Activity result is “Non-Toxic”.
Taken in the same sequence, the figures for `C/C(=C\CC[C@@H](C)[C@H]1CC[C@@]2(C)[C@@H]3CC[C@H]4C(C)(C)[C@@H](O)CC[C@@]45C[C@@]35CC[C@]12C)C(=O)O` [MANGIFEROLIC ACID] were over 100 µM and “Non-Toxic”.
In turn, `C/C(=C\C(O)C[C@@H](C)[C@H]1CC[C@@]2(C)[C@@H]3CC[C@H]4C(C)(C)C(=O)CC[C@@]45C[C@@]35CC[C@]12C)C(=O)O` (stereo not given in full) yielded a PC50 in [1] of 32.3 µM. The Activity result in data set [3] is “Non-Toxic”.
In [1], `COc1cc(O)c(C(=O)c2ccc(O)cc2)c(O[C@@H]2O[C@H](CO)[C@@H](O)[C@H](O)[C@H]2O)c1` [MAHKOSIDE A] returned a PC50 of over 100 µM. Besides, the Activity entry in data set [3] is “Non-Toxic”.
Consider `CCCC/C=C\CCCCCCCCCCCC(=O)O[C@H]1CC[C@]23C[C@]24CC[C@]2(C)[C@@H]([C@H](C)CC/C=C(\C)C(=O)O)CC[C@@]2(C)[C@@H]4CC[C@H]3C1(C)C`, for which the PC50 in data set [1] is 69.6 µM. In addition, the Activity entry in data set [3] was “Non-Toxic”.
`C=C(CC[C@@H](C)[C@H]1CC[C@@]2(C)[C@@H]3CC[C@H]4C(C)(C)[C@H](O)CC[C@@]45C[C@@]35CC[C@]12C)[C@@H](C)C(=O)O`: the PC50 in data set [1] came to 4.8 µM. For the same compound, the Activity result in data set [2] is “Dose-dependent effect”; in data set [7], over 50%; in data set [3], “Non-Toxic”. Besides, the result in data set [4], in data set [5], in data set [6], in [8] and in data set [10] was Active. Besides, the inhibition result in data set [9] is “Active”.
`COc1cc(C[C@H]2C(=O)OC[C@@H]2Cc2ccc(OC)c(OC)c2)ccc1O` [ARCTIGENIN] showed a PC50 in [1] of 0.8 µM.
Regarding `COc1cc(O)c(C(=O)c2ccc(O)cc2)c(O)c1[C@@H]1O[C@H](CO)[C@@H](O)[C@H](O)[C@H]1OC(=O)c1ccc(O)cc1`, the PC50 in data set [1] was over 100 µM. Further, the Activity entry in data set [3] is recorded as “Non-Toxic”.
With `C=C(CC[C@@H](C)[C@H]1CC[C@@]2(C)[C@@H]3CC[C@H]4C(C)(C)C(=O)CC[C@@]45C[C@@]35CC[C@]12C)[C@@H](C)C(=O)OC`, the PC50 in [1] was 22.8 µM. In addition, the Activity result in [3] is given as “Non-Toxic”.
For `C=C(CC[C@@H](C)[C@H]1CC[C@@]2(C)[C@@H]3CC[C@H]4C(C)(C)[C@@H](O)CC[C@@]45C[C@@]35CC[C@]12C)[C@@H](C)C(=O)OC`, in that order: over 100 µM and “Non-Toxic”.
With `Nc1ccn([C@@H]2O[C@H](CO)[C@@H](O)C2(F)F)c(=O)n1` [GEMCITABINE], the PC50 in data set [1] is over 100 µM.
Consider `COc1cc(O)c(C(=O)c2ccc(O)cc2)c(O)c1[C@@H]1O[C@H](CO)[C@@H](O)[C@H](O)[C@H]1O`, for which the PC50 in [1] is over 100 µM. Besides, the Activity result in data set [3] is “Non-Toxic”.
`C=C(CC[C@@H](C)[C@H]1CC[C@@]2(C)[C@@H]3CC[C@H]4C(C)(C)[C@@H](O)CC[C@@]45C[C@@]35CC[C@]12C)C(C)CO` (stereo not given in full): the PC50 in data set [1] was over 100 µM. For the same compound, the Activity result in [3] is reported as “Non-Toxic”.
`COc1cc(O)c(C(=O)c2ccc(O)cc2)c(O)c1` returned a PC50 in data set [1] of over 100 µM. Also, in data set [3], the Activity result is reported as “Non-Toxic”.
With `C[C@H](CC/C=C(\CO)C(=O)O)[C@H]1CC[C@@]2(C)[C@@H]3CC[C@H]4C(C)(C)[C@@H](O)CC[C@@]45C[C@@]35CC[C@]12C`, the PC50 in [1] is 52.1 µM. Further, the Activity result in data set [3] is listed as “Non-Toxic”.
`C[C@H](CC/C=C(\CO)C(=O)O)[C@H]1CC[C@@]2(C)[C@@H]3CC[C@H]4C(C)(C)C(=O)CC[C@@]45C[C@@]35CC[C@]12C` had a PC50 in data set [1] of over 100 µM. In [3], the Activity entry is on record as “Non-Toxic”.
`C=C(CC[C@@H](C)[C@H]1CC[C@@]2(C)[C@@H]3CC[C@H]4C(C)(C)C(=O)CC[C@@]45C[C@@]35CC[C@]12C)[C@@H](C)C(=O)O`: the PC50 in [1] is 44.2 µM. In addition, the Activity result in data set [3] is “Non-Toxic”.
Consider `C/C(=C\CC[C@@H](C)[C@H]1CC[C@@]2(C)[C@@H]3CC[C@H]4C(C)(C)C(=O)CC[C@@]45C[C@@]35CC[C@]12C)C(=O)O` [MANGIFERONIC ACID], for which the PC50 in [1] is over 100 µM. Further, the Activity result in data set [3] is on record as “Non-Toxic”.
Take `O=c1c2cc(O)c(O)cc2oc2cc(O)c([C@@H]3O[C@H](CO)[C@@H](O)[C@H](O)[C@H]3O)c(O)c12` [MANGIFERIN]: in data set [1], the PC50 is over 100 µM. The Activity entry in [3] is given as “Non-Toxic”.
